Laboratory results: ChEMBL document CHEMBL5303300, “EUbOPEN Chemogenomics Library - Multiplex” (2023)
“And” between values parts separate entries of the source, which are not always exact repeats. Equal values may be shown once.

Columns and labels:
[1] = tested on: HEK-293T; test: Multiplex assay against HEK293T; assay type: toxicity, cell-based; settings: human, number of replicates 2
Procedure, shortened: (§1)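 Values for tubulin, mitochondrial-mass and membrane-permeability phenotypes are per cents of cells with healthy nuclei. These cells were identified by CellPathfinder machine-learning gating of live cells that had been stained at seeding with Hoechst33342, BioTracker Green Microtubule Cytoskeleton Dye, MitoTracker Red and Annexin V Alexa Fluor 680 and imaged on a CQ1 microscope at 37°C and 5% CO2 after compound addition. The gating first set Hoechst high-intensity objects apart from normal cells, then split normal cells into healthy, pyknosed or fragmented nuclei, and pyknosed cells into mitotic or apoptotic.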

[2] = tested on: U2OS; test: Multiplex assay against U2OS; assay type: toxicity, cell-based; settings: human, number of replicates 2; procedure, shortened: as §1
[3] = 24 h, 1 µM, compound concentration 1 uM
[4] = 24 h, 10 µM, compound concentration 10 uM
[5] = 48 h, 1 µM, compound concentration 1 uM
[6] = 48 h, 10 µM, compound concentration 10 uM
[7] = 12 h, 1 µM, compound concentration 1 uM
[8] = 12 h, 10 µM, compound concentration 10 uM

Structure (SMILES): COc1ccc2cc(S(=O)(=O)N[C@H](CC(=O)N[C@H](Cc3ccc(CN4[C@H](C)CCC[C@@H]4C)cc3)C(=O)N(C)C(C)C)c3ccc4c(c3)OCO4)ccc2c1.Cl
- Population Mitotic Cells (%) [1, 3]: 47% and 43%
- Population Normal (%) [1, 3]: 93% and 90%
- Population Pyknosed Nuclei (%) [1, 3]: 7% and 10%
- Population Tubulin-Different-Phenotype (%) [1, 3]: 74% and 73%
- Total Cell Count [1, 3]: 766 and 588
- Population Apoptotic (%) [1, 4]: 80% and 69%
- Population Fragmented Nuclei (%) [1, 4]: 2% and 5%
- Population Healthy Nuclei (%) [1, 4]: 76% and 75%
- Population Hoechst High Intensity Objects (%) [1, 4]: 10% and 15%
- Population Membrane Permeable-Phenotype (%) [1, 4]: 1% and 2%
- Population Mitochondria Different-Phenotype (%) [1, 4]: 88% and 86%
- Population Mitotic Cells (%) [1, 4]: 19% and 30%
- Population Normal (%) [1, 4]: 89% and 84%
- Population Pyknosed Nuclei (%) [1, 4]: 20% and 19%
- Population Tubulin-Different-Phenotype (%) [1, 4]: 78% and 75%
- Total Cell Count [1, 4]: 417 and 393
- Population Apoptotic (%) [1, 5]: 18% and 44%
- Population Fragmented Nuclei (%) [1, 5]: 10% and 8%
- Population Healthy Nuclei (%) [1, 5]: 84% and 85%
- Population Hoechst High Intensity Objects (%) [1, 5]: 8% and 9%
- Population Membrane Permeable-Phenotype (%) [1, 5]: 6% and 3%
- Population Mitochondria Different-Phenotype (%) [1, 5]: 5% and 4%
- Population Mitotic Cells (%) [1, 5]: 81% and 55%
- Population Normal (%) [1, 5]: 91% and 90%
- Population Pyknosed Nuclei (%) [1, 5]: 4% and 6%
- Population Tubulin-Different-Phenotype (%) [1, 5]: 44% and 41%
- Total Cell Count [1, 5]: 1592 and 1105
- Population Apoptotic (%) [1, 6]: 88% and 78%
- Population Fragmented Nuclei (%) [1, 6]: 6% and 9%
- Population Healthy Nuclei (%) [1, 6]: 81% and 80%
- Population Hoechst High Intensity Objects (%) [1, 6]: 14% and 17%
- Population Membrane Permeable-Phenotype (%) [1, 6]: 2% and 3%
- Population Mitochondria Different-Phenotype (%) [1, 6]: 78% and 79%
- Population Mitotic Cells (%) [1, 6]: 12% and 21%
- Population Normal (%) [1, 6]: 85% and 82%
- Population Pyknosed Nuclei (%) [1, 6]: 11% and 10%
- Population Tubulin-Different-Phenotype (%) [1, 6]: 84% and 87%
- Total Cell Count [1, 6]: 498 and 427
- Population Apoptotic (%) [2, 7]: 20% and 30%
- Population Fragmented Nuclei (%) [2, 7]: 8% and 4%
- Population Healthy Nuclei (%) [2, 7]: 76% and 85%
- Population Hoechst High Intensity Objects (%) [2, 7]: 2% and 0%
- Population Membrane Permeable-Phenotype (%) [2, 7]: 11% and 14%
- Population Mitochondria Different-Phenotype (%) [2, 7]: 7% and 20%
- Population Mitotic Cells (%) [2, 7]: 80% and 69%
- Population Normal (%) [2, 7]: 97% and 99%
- Population Pyknosed Nuclei (%) [2, 7]: 14% and 10%
- Population Tubulin-Different-Phenotype (%) [2, 7]: 30% and 45%
- Population Apoptotic (%) [2, 8]: 100% and 66%
- Population Healthy Nuclei (%) [2, 8]: 50% and 75%
- Population Hoechst High Intensity Objects (%) [2, 8]: 3% and 0%
- Population Membrane Permeable-Phenotype (%) [2, 8]: 81% and 37%
- Population Mitochondria Different-Phenotype (%) [2, 8]: 81% and 58%
- Population Normal (%) [2, 8]: 96% and 100%
- Population Pyknosed Nuclei (%) [2, 8]: 18% and 21%
- Population Tubulin-Different-Phenotype (%) [2, 8]: 93% and 100%
- Population Apoptotic (%) [2, 3]: 50%
- Population Fragmented Nuclei (%) [2, 3]: 5% and 6%
- Population Healthy Nuclei (%) [2, 3]: 79% and 73%
- Population Hoechst High Intensity Objects (%) [2, 3]: 2% and 0%
- Population Membrane Permeable-Phenotype (%) [2, 3]: 3% and 11%
- Population Mitochondria Different-Phenotype (%) [2, 3]: 12% and 21%
- Population Mitotic Cells (%) [2, 3]: 50% and 49%
- Population Normal (%) [2, 3]: 97% and 99%
- Population Pyknosed Nuclei (%) [2, 3]: 15% and 19%
- Population Tubulin-Different-Phenotype (%) [2, 3]: 32% and 42%
- Population Apoptotic (%) [2, 4]: 72% and 81%
- Population Fragmented Nuclei (%) [2, 4]: 21% and 7%
- Population Healthy Nuclei (%) [2, 4]: 43% and 62%
- Population Hoechst High Intensity Objects (%) [2, 4]: 3% and 0%
- Population Membrane Permeable-Phenotype (%) [2, 4]: 92% and 74%
- Population Mitochondria Different-Phenotype (%) [2, 4]: 71% and 61%
- Population Mitotic Cells (%) [2, 4]: 27% and 18%
- Population Normal (%) [2, 4]: 96% and 100%
- Population Pyknosed Nuclei (%) [2, 4]: 34% and 30%
- Population Tubulin-Different-Phenotype (%) [2, 4]: 100% and 98%
- Population Apoptotic (%) [2, 5]: 76% and 84%
- Population Fragmented Nuclei (%) [2, 5]: 18% and 7%
- Population Healthy Nuclei (%) [2, 5]: 60% and 74%
- Population Hoechst High Intensity Objects (%) [2, 5]: 0%
- Population Membrane Permeable-Phenotype (%) [2, 5]: 7% and 13%
- Population Mitochondria Different-Phenotype (%) [2, 5]: 10% and 18%
- Population Mitotic Cells (%) [2, 5]: 23% and 15%
- Population Normal (%) [2, 5]: 100% and 99%
- Population Pyknosed Nuclei (%) [2, 5]: 20% and 17%
- Population Tubulin-Different-Phenotype (%) [2, 5]: 25% and 32%
- Population Apoptotic (%) [2, 6]: 100% and 95%
- Population Healthy Nuclei (%) [2, 6]: 22% and 42%
- Population Hoechst High Intensity Objects (%) [2, 6]: 0%
- Population Membrane Permeable-Phenotype (%) [2, 6]: 83% and 85%
- Population Mitochondria Different-Phenotype (%) [2, 6]: 50% and 70%
- Population Mitotic Cells (%) [2, 6]: 0% and 4%
- Population Normal (%) [2, 6]: 100%
- Population Pyknosed Nuclei (%) [2, 6]: 40% and 51%
- Population Tubulin-Different-Phenotype (%) [2, 6]: 83% and 99%
